Experiment [1] concerns Mycobacterium tuberculosis. Nature of the experiment: Antituberculosis activity against Mycobacterium tuberculosis H37Rv after 7 days by MTT assay. It counts as functional. To be noted: 168 h. A digest of the protocol:
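Colorimetric MTT microassay: serial 2-fold dilutions from DMSO stocks in Middlebrook 7H9 broth, bacterial suspension in 7H9 added. After 6 days, MTT (1 mg/mL) added; 1 day later solubilization buffer, OD 570 nm. MIC = lowest concentration inhibiting growth, untreated bacilli as growth control.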
(In general: Formazan colour is commonly taken as a measure of viable cells.)

The next experiment has as its system THP-1. The experiment can be described thus: Cytotoxicity against human THP1 cells after 72 hrs by MTT assay. It counts as cell-based. To be noted: THP-1, 72 h.
The nature of experiment [2]: Selectivity index, ratio of IC50 for human THP1 cells to MIC for Mycobacterium tuberculosis H37Rv. It counts as functional, THP-1.
In experiment [3] the test system is Mycobacterium tuberculosis. Nature of the experiment: Selectivity ratio of MIC for isoniazid to compound for Mycobacterium tuberculosis 1400. It counts as functional.
Experiment [4] relates to Mycobacterium tuberculosis. The experiment can be described thus: Selectivity ratio of MIC for isoniazid to compound for Mycobacterium tuberculosis MYC5165. It counts as functional.
In experiment [5] the test system is Mycobacterium tuberculosis. Nature of the experiment: Antimycobacterial activity against Mycobacterium tuberculosis assessed as inhibition of mycolic acid biosynthesis by TLC. It counts as functional, organism-based. A digest of the protocol: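 Cells saponified in 40% KOH/methoxyethanol overnight at 100 °C, acidified with H2SO4, lipids ether-extracted, fatty acids methylated; methyl esters resolved by silica TLC in dichloromethane, phosphorimaged.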

Converted amounts (≈) assume the structure as drawn. The source made the active and inactive calls. No cut-off for these calls is given here. Where only a bound is given, the exact number is not on record here.

The term MIC denotes the lowest concentration found to suppress growth. In turn, `FC(F)(F)COc1ccc(/C=C/c2nnc3c4ccccc4cnn23)cc1` displayed a minimal inhibitory concentration (MIC) in experiment [1] of 170 µM (≈ 63 µg/mL).
In turn, `CCOc1ccc(/C=C/C(=O)N/N=c2/[nH]ncc3ccccc23)cc1` yielded an MIC in experiment [1] of 12 µM (≈ 4.01 µg/mL).
As a reminder, the IC50 is the concentration needed to halve the response being measured. Higher therefore signals a need for much substance. Turning to `CC(C)=CCOc1ccc(/C=C/c2nnc3c4ccccc4cnn23)cc1`, in experiment [1], the MIC worked out at 1.4 µM (≈ 0.499 µg/mL). In addition, the IC50 in the experiment with THP-1 worked out at 449 µM. In addition, in experiment [2], the “Selectivity Index” value turned out to be 320. The Ratio in experiment [3] amounted to 100; in experiment [4] it was 1800.
Molecule `O=C(/C=C/c1ccc(OCC(F)(F)F)cc1)NNC(=O)c1ccncc1` registered an MIC in experiment [1] of 2.2 µM (≈ 0.804 µg/mL). In addition, in experiment [5], the inhibition result was “Active”.
The molecule `CC(C)=CCC/C(C)=C/COc1ccc(C2CC2c2nnc3c4ccccc4cnn23)cc1` (racemic) showed an MIC in experiment [1] of 28 µM (≈ 12.3 µg/mL).
Turning to `CCOc1ccc(C2CC2c2nnc3c4ccccc4cnn23)cc1` (racemic), in experiment [1], the MIC was determined as 378 µM (≈ 125 µg/mL).
For `CC(C)=CCC/C(C)=C/COc1ccc(/C=C/C(=O)N/N=c2/[nH]ncc3ccccc23)cc1`, the MIC in experiment [1] worked out at 72 µM (≈ 31.9 µg/mL). The half-maximal inhibitory concentration (IC50) in the experiment with THP-1 stood at 56 µM. Besides, the “Selectivity Index” value in experiment [2] turned out to be 0.8.
Take `O=C(/C=C/c1ccc(OCC(F)(F)F)cc1)N/N=c1/[nH]ncc2ccccc12`: the MIC in experiment [1] came to 20 µM (≈ 7.77 µg/mL).
In experiment [1], `CC(C)=CCOc1ccc(/C=C/C(=O)NNC(=O)c2ccncc2)cc1` had an MIC of 2.3 µM (≈ 0.808 µg/mL). The same molecule had an IC50 with THP-1 of 256 µM. In experiment [2], the “Selectivity Index” value came to 111. Besides, the inhibition entry in experiment [5] is “Active”.
Molecule `COc1ccc(/C=C/C(=O)NNC(=O)c2ccncc2)cc1` returned an MIC in experiment [1] of 0.3 µM (≈ 0.0892 µg/mL). For the same molecule, the IC50 in the experiment on THP-1 came out at 168 µM. Moreover, in experiment [2], the “Selectivity Index” value was 560. In experiment [5], the inhibition entry was “Active”.
The molecule `CC(C)=CCC/C(C)=C/COc1ccc(/C=C/c2nnc3c4ccccc4cnn23)cc1` showed a minimum inhibitory concentration (MIC) in experiment [1] of 19 µM (≈ 8.07 µg/mL). In the experiment on THP-1, this molecule registered an IC50 of 259 µM. Also, the “Selectivity Index” value in experiment [2] is listed as 13.
With `FC(F)(F)Oc1ccc(C2CC2c2nnc3c4ccccc4cnn23)cc1` (racemic), in experiment [1], 170 µM (≈ 63 µg/mL) was the least that counted as inhibitory (MIC).
Regarding `CC(C)=CCOc1ccc(C2CC2c2nnc3c4ccccc4cnn23)cc1` (racemic), inhibition of growth in experiment [1] (MIC) required 21 µM (≈ 7.78 µg/mL).
`COc1ccc(C2CC2c2nnc3c4ccccc4cnn23)cc1` (racemic): the MIC in experiment [1] is 395 µM (≈ 125 µg/mL).
`FC(F)(F)COc1ccc(C2CC2c2nnc3c4ccccc4cnn23)cc1` (racemic): in experiment [1], the MIC was 1300 µM (≈ 500 µg/mL).
On to `COc1ccc(/C=C/c2nnc3c4ccccc4cnn23)cc1`, for which the MIC in experiment [1] was found to be 53 µM (≈ 16 µg/mL). In the experiment on THP-1, this molecule gave an IC50 of 695 µM. Also, the “Selectivity Index” value in experiment [2] amounted to 13.
As for `CC(C)=CCOc1ccc(/C=C/C(=O)N/N=c2/[nH]ncc3ccccc23)cc1`, in experiment [1], the MIC was 21 µM (≈ 7.86 µg/mL). This molecule also gave a 50% inhibitory concentration (IC50) with THP-1 of 26 µM. In experiment [2], the “Selectivity Index” value is given as 1.
In experiment [1], `CC(C)=CCC/C(C)=C/COc1ccc(/C=C/C(=O)NNC(=O)c2ccncc2)cc1` gave a minimum inhibitory concentration (MIC) of 1.9 µM (≈ 0.797 µg/mL). Half-maximal inhibition with THP-1 (IC50) required 43 µM. The “Selectivity Index” value in experiment [2] was found to be 22. In experiment [5], the inhibition entry is “Active”.
In experiment [1], `O=C(/C=C/c1ccc(OC(F)(F)F)cc1)N/N=c1/[nH]ncc2ccccc12` displayed an MIC of 21 µM (≈ 7.86 µg/mL).
For the molecule `CCOc1ccc(/C=C/c2nnc3c4ccccc4cnn23)cc1`, the lowest concentration to inhibit growth in experiment [1] (MIC) was 39 µM (≈ 12.3 µg/mL).
In experiment [1], `O=C(/C=C/c1ccc(OC(F)(F)F)cc1)NNC(=O)c1ccncc1` displayed an MIC of 1.1 µM (≈ 0.386 µg/mL). Also, in experiment [5], the inhibition entry is “Active”.
With `FC(F)(F)Oc1ccc(/C=C/c2nnc3c4ccccc4cnn23)cc1`, the minimum inhibitory concentration (MIC) in experiment [1] stood at 702 µM (≈ 250 µg/mL).
On to `COc1ccc(/C=C/C(=O)N[C@@H]2CONC2=O)cc1`, for which the MIC in experiment [1] turned out to be 950 µM (≈ 249 µg/mL).
On to `NNC(=O)c1ccncc1` [ISONIAZID], for which the lowest concentration to inhibit growth in experiment [1] (MIC) was 0.6 µM (≈ 0.0823 µg/mL). The molecule also yielded an IC50 in the experiment on THP-1 of more than 3650 µM. Besides, the “Selectivity Index” value in experiment [2] is recorded as more than 6081.
In turn, `CCOc1ccc(/C=C/C(=O)NNC(=O)c2ccncc2)cc1` showed a minimal inhibitory concentration (MIC) in experiment [1] of 1.3 µM (≈ 0.405 µg/mL). Besides, the inhibition entry in experiment [5] is “Active”.
Turning to `COc1ccc(/C=C/C(=O)N/N=c2/[nH]ncc3ccccc23)cc1`, 50 µM (≈ 16 µg/mL) was the least that counted as inhibitory in experiment [1] (MIC). For the same molecule, in the experiment on THP-1, the IC50 was found to be 437 µM. Besides, in experiment [2], the “Selectivity Index” value is on record as 8.

The values are drawn from ChEMBL document CHEMBL1687909, “Design, synthesis, and biological evaluation of new cinnamic derivatives as antituberculosis agents” (J Med Chem, 2011).
